Consider 23 molecules from ChEMBL document CHEMBL1129244, “Inhibition of UDP-N-acetylglucosamine import into Golgi membranes by nucleoside monophosphates” (J Med Chem, 1996).

Assay [1] can be described thus: Inhibitory concentration at which there is accumulation of UDP-[3H]-GlcNAc in the lumen of the Golgi membranes. Format: functional, cell membranes, Oryctolagus cuniculus. The method in brief: (§1)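 Rabbit liver Golgi-enriched membranes were incubated as in the import assay with 1 μM UDP-[³H]GlcNAc and varied inhibitor concentrations. Uptake was allowed to reach equilibrium (20–30 min) before membrane-associated label was measured by filtration. 1 mM AMP-PNP was added to limit UDP-GlcNAc degradation. IC50 was derived by curve fitting; values are averages of at least three independent measurements.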

The nature of assay [2]: The compound was tested for extent of 1 uM UDP-[3H]-GlcNAc accumulation into the lumen of the Golgi membranes from rabbit liver homogenate. Format: functional, tissue-based, Oryctolagus cuniculus. The procedure, abridged:
as §1

The nature of assay [3]: In vitro inhibition of UDP-[3H]-GlcNAc import into the lumen of the Golgi membranes from rabbit liver homogenate. Format: functional, tissue-based, Oryctolagus cuniculus. The procedure, abridged:
(§2)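 Golgi-enriched membranes from rabbit liver homogenate incubated with 1 μM UDP-[³H]GlcNAc plus a range of inhibitor concentrations. Import into the lumen was measured by filtration under initial-velocity conditions, after 90 s at 25 °C, where uptake is linear with time. IC50 and standard deviation were obtained by curve fitting. For UDP, assays included 2 mM EDTA.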

A short description of assay [4]: (§3) The compound was tested for inhibition of the rate of 1 uM UDP-[3H]-GlcNAc import into the lumen of the Golgi membranes. It counts as functional, Oryctolagus cuniculus. The method in brief:
as §2

The species entered for assay [5] is Oryctolagus cuniculus. The assay is described as §3. It counts as functional.
The nature of assay [6]: The compound was tested for extent of UDP-[3H]-GlcNAc accumulation into the lumen of the Golgi membranes. Format: functional, Oryctolagus cuniculus. The procedure, abridged: as §1

For `Cc1cn([C@H]2C[C@H](O)[C@@H](COP(=O)(O)O)O2)c(=O)[nH]c1=O` [THYMIDINE MONOPHOSPHATE], the IC50 was determined as 11 µM in assay [1], 11 µM in assay [2] and 10 µM in assay [3].
Take `N[C@H]1[C@@H](OP(=O)(O)OP(=O)(O)OC[C@H]2O[C@@H](n3ccc(=O)[nH]c3=O)[C@H](O)[C@@H]2O)O[C@H](CO)[C@H](O)[C@@H]1O` [URACIL DIPHOSPHATE GALACTOSAMINE]: in assay [4], the IC50 worked out at 40 µM.
`CC(=O)N[C@@H]1[C@H](OP(=O)(O)OP(=O)(O)OC[C@H]2O[C@@H](n3ccc(=O)[nH]c3=O)[C@H](O)[C@@H]2O)O[C@@H](CO)[C@H](O)[C@H]1O`: the values for the IC50 in assay [4] and in assay [1] were 7 µM and 4 µM, respectively. Also, in assay [5], the Km was determined as 2 µM.
In assay [3], `Nc1ccn([C@@H]2O[C@H](COP(=O)(O)O)[C@@H](O)[C@H]2O)c(=O)n1` (stereo in doubt; form 1) gave an IC50 of over 100 µM.
Consider `Cc1cn([C@@H]2O[C@H](COP(=O)(O)O)[C@@H](O)[C@@H]2F)c(=O)[nH]c1=O`, for which the IC50 in assay [3] is over 200 µM.
For the molecule `Cc1cn([C@H]2CC[C@H](COP(=O)(O)O)O2)c(=O)[nH]c1=O`, in assay [3], the IC50 is over 200 µM.
With `CC(=O)N[C@H]1[C@H]([C@H](O)[C@H](O)CO)O[C@](OP(=O)(O)OC[C@H]2O[C@@H](n3ccc(N)nc3=O)[C@H](O)[C@@H]2O)(C(=O)O)C[C@@H]1O`, the half-maximal inhibitory concentration (IC50) was 35 µM in assay [1] and over 50 µM in assay [3].
`CC#Cc1cn([C@H]2C[C@H](O)[C@@H](COP(=O)(O)O)O2)c(=O)[nH]c1=O`: the IC50 in assay [6] and in assay [3] was over 40 µM each time.
Take `CCc1cn(C2O[C@H](COP(=O)(O)O)[C@@H](O)[C@@H]2O)c(=O)[nH]c1=O` (stereo partly specified): the IC50 in assay [6] amounted to 5 µM; in assay [3], 3.5 µM.
`O=c1ccn(C2O[C@H](COP(=O)(O)O)[C@@H](O)[C@@H]2O)c(=O)[nH]1` (stereo partly specified): the IC50 in assay [6] is 4 µM; in assay [1], 4 µM; in assay [3], 8 µM.
`N[C@H]1[C@@H](OP(=O)(O)OP(=O)(O)OC[C@H]2O[C@@H](n3ccc(=O)[nH]c3=O)[C@H](O)[C@@H]2O)O[C@H](CO)[C@@H](O)[C@@H]1O` [URACIL DIPHOSPHATE GLUCOSAMINE]: the 50% inhibitory concentration (IC50) in assay [4] is 7 µM; in assay [1] it was over 40 µM.
Regarding `O=c1[nH]c(=O)n([C@H]2C[C@H](O)[C@@H](COP(=O)(O)O)O2)cc1/C=C/Br`, in assay [4], the IC50 was found to be 5 µM.
`CCCc1cn([C@H]2C[C@H](O)[C@@H](COP(=O)(O)O)O2)c(=O)[nH]c1=O` displayed an IC50 in assay [4] of 100 µM.
Turning to `Cc1cn([C@H]2C[C@H](N=[N+]=[N-])[C@@H](COP(=O)(O)O)O2)c(=O)[nH]c1=O` (stereo in doubt; form 2) [AZIDOTHYMIDINE MONOPHOSPHATE], the values for the half-maximal inhibitory concentration (IC50) in assay [6], in assay [1] and in assay [3] were over 100 µM, over 100 µM and 85 µM, respectively.
Take `Cc1cn(COCCOP(=O)(O)O)c(=O)[nH]c1=O`: the IC50 in assay [6], in assay [1] and in assay [3] was over 100 µM each time.
In the case of `Cc1cn([C@H]2C[C@H](N=[N+]=[N-])[C@@H](COP(=O)(O)O)O2)c(=O)[nH]c1=O` (stereo in doubt; form 1) [AZIDOTHYMIDINE MONOPHOSPHATE], the values for the concentration for half-maximal inhibition (IC50) in assay [6], in assay [1] and in assay [3] were 5 µM, 5 µM and 7 µM, respectively.
With `O=c1ccn([C@H]2C[C@H](O)[C@@H](COP(=O)(O)O)O2)c(=O)[nH]1` [DEOXYURIDINE MONOPHOSPHATE], the 50% inhibitory concentration (IC50) in assay [3] came to 8 µM.
`O=c1[nH]c(=O)n(C2CC(F)C(COP(=O)(O)O)O2)cc1Cl` (stereo unspecified): the IC50 in assay [6] was found to be 4 µM; in assay [3], 9 µM.
In the case of `Cc1cn(C2CC(F)C(COP(=O)(O)O)O2)c(=O)[nH]c1=O` (stereo unspecified), half-maximal inhibition in assay [3] (IC50) required 1.5 µM.
Molecule `Nc1ccn([C@@H]2O[C@H](COP(=O)(O)O)[C@@H](O)[C@H]2O)c(=O)n1` (stereo in doubt; form 2) registered an IC50 in assay [3] of 10 µM. Compared with the last molecule, the IC50 is about 6.7-fold higher.
Turning to `Cc1cn([C@H]2CC[C@@H](COP(=O)(O)O)O2)c(=O)[nH]c1=O`, it took 9 µM to reach half-maximal inhibition in assay [3] (IC50).
Consider `O=c1[nH]c(=O)n(C2CSC(COP(=O)(O)O)O2)cc1F` (stereo unspecified), for which the IC50 came to 35 µM in assay [6] and 18 µM in assay [3].
The molecule `O=c1ccn([C@@H]2O[C@H](COP(=O)(O)O)[C@@H](O)[C@H]2F)c(=O)[nH]1` yielded an IC50 in assay [3] of 11 µM.
